Experimental data reported in PMC9055346 (RSC Advances, 2020).
Where “and” joins values, the source holds several entries; their conditions need not be identical. Equal values may be shown once.

How the values were obtained:
[1] = molecular target: AChE from electric eel (EeAChE) (Electrophorus electricus, UniProt O42275); assay: In vitro AChE inhibition, modified Ellman's method; assay type: biochemical; conditions: for IC50: EeAChE IC50 ± SEM, mean of three independent experiments; for inhibition at 156 µM / inhibition at 312 µM / inhibition at 625 µM / inhibition at 1250 µM / inhibition at 2500 µM / inhibition at 5000 µM / inhibition at 10000 µM: read-out: % of AChE inhibition; for AChE inhibitory activity (in words): up to 10 mM
Sequence of AChE from electric eel (EeAChE) (O42275 24-633): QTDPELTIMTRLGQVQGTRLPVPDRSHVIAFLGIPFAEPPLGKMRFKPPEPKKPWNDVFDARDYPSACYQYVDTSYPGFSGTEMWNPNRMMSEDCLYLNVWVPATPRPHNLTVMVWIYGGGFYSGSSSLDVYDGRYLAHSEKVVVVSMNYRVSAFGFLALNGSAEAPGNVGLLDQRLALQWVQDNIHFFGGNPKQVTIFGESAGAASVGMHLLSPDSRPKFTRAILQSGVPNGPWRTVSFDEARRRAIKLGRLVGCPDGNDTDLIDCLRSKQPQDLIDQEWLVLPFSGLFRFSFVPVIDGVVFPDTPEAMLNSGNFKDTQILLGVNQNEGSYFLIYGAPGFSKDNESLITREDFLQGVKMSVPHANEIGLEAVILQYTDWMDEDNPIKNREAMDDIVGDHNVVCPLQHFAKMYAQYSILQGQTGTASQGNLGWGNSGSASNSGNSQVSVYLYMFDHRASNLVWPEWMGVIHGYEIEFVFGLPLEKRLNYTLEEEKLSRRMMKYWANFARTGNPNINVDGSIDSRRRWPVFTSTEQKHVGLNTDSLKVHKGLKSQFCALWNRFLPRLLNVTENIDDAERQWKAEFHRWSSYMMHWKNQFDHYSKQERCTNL

[2] = Antioxidant assay, ORAC-FL method; conditions: compound and Trolox at 8 μM, 37 °C, three independent experiments
In short: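 ORAC-FL in 75 mM phosphate buffer, 200 μL total: test compound, Trolox (both 8 μM) or buffer blank with 150 nM fluorescein solution, kept dark at 37 °C for 30 min. Then 12 mM AAPH solution is added and fluorescence (ex 485/em 535 nm) read every 1 min for 15 min. Net AUC vs blank is expressed as Trolox equivalents (Trolox = 1). Triplicates; three independent experiments, mean ± SEM.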

[3] = Metal chelation study by UV spectrophotometer; assay type: physicochemical; conditions: for chelation of Al^3+ (in words): UV spectra 200 to 600 nm
In short: (§1)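 UV spectra from 200 to 600 nm at 37 °C. Test compound and metal salt (FeCl3, CuCl2, ZnSO4·H2O or AlCl3·6H2O) are combined at 100 μM each and incubated at 37 °C for 30 min. Compound-alone spectra use water in place of metal. Read-outs are % change in absorbance, (+) for decrease and (−) for increase, plus band shift.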

[4] = Metal chelation study by UV spectrophotometer; assay type: physicochemical; conditions: for chelation of Fe^3+ (in words): UV spectra 200 to 600 nm
In short: as §1

[5] = Metal chelation study, selectivity towards essential metals; assay type: physicochemical; conditions: UV spectra
In short: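 KCl, NaCl, CaSO4 or […] solutions are mixed with test compound at 100 μM each ligand and metal, incubated at 37 °C for 30 min, and scanned by UV from 200 to 600 nm, with compound-alone spectra taken in water. For the affinity check, Fe3+, Zn2+, Cu2+, Ca2+, Mg2+, Na+ and K+ are mixed at equal concentrations with test compound at 100 μM.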

[6] = Affinity study of 5i towards Fe^3+ in metal pool; assay type: physicochemical; conditions: Zn^2+, Cu^2+, Ca^2+, Mg^2+, Na^+ and K^+ and 5i, 100 μM each
[7] = Stoichiometric study of Fe^3+–5i complex; assay type: physicochemical; conditions: Fe^3+ 0–100 μM, 5i 100 μM; at 239 nm and 327 nm as printed
In short: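 UV titration at 37 °C: 100 μM test compound in a cuvette receives 20 μL aliquots of 1 mM FeCl3, raising Fe3+ in 10 μM steps to a final 10–100 μM. Spectra are recorded after each addition. A Job's plot is built from band absorbances, and the mole fraction is obtained by extrapolation.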

Structure (SMILES)	IC50 [1]	inhibition at 156 µM [1]	inhibition at 312 µM [1]	inhibition at 625 µM [1]	inhibition at 1250 µM [1]	inhibition at 2500 µM [1]	inhibition at 5000 µM [1]	inhibition at 10000 µM [1]	ORAC index ± SEM [2]	other results
Cc1ncc(COCc2cn(Cc3ccccc3C(F)(F)F)nn2)c(CO)c1O [Compound 5q, 4-(Hydroxymethyl)-2-methyl-5-(((1-(2-(trifluoromethyl)benzyl)-1H-1,2,3-triazol-4-yl)methoxy)methyl)pyridin-3-ol]	1.13 mM	22.5%	26.9%	39.1%	53.8%	64.1%	73.4%	81.9%	0.7168 Trolox equivalents	chelation of Al^3+ (in words) [3]: chelated; chelation of Fe^3+ (in words) [4]: chelated
Cc1ncc(CO)c(CO)c1O [Pyridoxine, reference compound]	–	–	–	–	–	–	–	–	0.5249 Trolox equivalents	AChE inhibitory activity (in words) [1]: not an AChE inhibitor; AChE inhibitory activity (in words) ([1]; listed as pyridoxine): inactive
Cc1ncc(COCc2cn(Cc3cccc(C(F)(F)F)c3)nn2)c(CO)c1O [Compound 5p, 4-(Hydroxymethyl)-2-methyl-5-(((1-(3-(trifluoromethyl)benzyl)-1H-1,2,3-triazol-4-yl)methoxy)methyl)pyridin-3-ol]	3.65 mM	–	–	–	–	–	–	–	0.8718 Trolox equivalents	–
Cc1ncc(COCc2cn(Cc3ccc(F)cc3)nn2)c(CO)c1O [Compound 5g, 5-(((1-(4-Fluorobenzyl)-1H-1,2,3-triazol-4-yl)methoxy)methyl)-4-(hydroxymethyl)-2-methylpyridin-3-ol]	6.47 mM	–	–	–	–	–	–	–	1.4489 Trolox equivalents	–
Cc1c(C)c2c(c(C)c1O)CCC(C)(C(=O)O)O2 (stereo not drawn) [Trolox, reference compound]	–	–	–	–	–	–	–	–	1 Trolox equivalents	–
Cc1ncc(COCc2cn(Cc3ccc(Cl)c(Cl)c3)nn2)c(CO)c1O [Compound 5l, 5-(((1-(3,4-Dichlorobenzyl)-1H-1,2,3-triazol-4-yl)methoxy)methyl)-4-(hydroxymethyl)-2-methylpyridin-3-ol]	3.38 mM	–	–	–	–	–	–	–	1.9421 Trolox equivalents	–
Cc1ccc(Cn2cc(COCc3cnc(C)c(O)c3CO)nn2)cc1 [Compound 5b, 4-(Hydroxymethyl)-2-methyl-5-(((1-(4-methylbenzyl)-1H-1,2,3-triazol-4-yl)methoxy)methyl)pyridin-3-ol]	3.38 mM	–	–	–	–	–	–	–	1.8428 Trolox equivalents	–
Cc1ncc(COCc2cn(Cc3ccc(C(F)(F)F)cc3)nn2)c(CO)c1O [Compound 5o, 4-(Hydroxymethyl)-2-methyl-5-(((1-(4-(trifluoromethyl)benzyl)-1H-1,2,3-triazol-4-yl)methoxy)methyl)pyridin-3-ol]	6.52 mM	–	–	–	–	–	–	–	2.0758 Trolox equivalents	–
Cc1ncc(COCc2cn(Cc3ccc(Br)cc3)nn2)c(CO)c1O [Compound 5m, 5-(((1-(4-Bromobenzyl)-1H-1,2,3-triazol-4-yl)methoxy)methyl)-4-(hydroxymethyl)-2-methylpyridin-3-ol]	3.14 mM	–	–	–	–	–	–	–	1.215 Trolox equivalents	–
COc1cccc(Cn2cc(COCc3cnc(C)c(O)c3CO)nn2)c1 [Compound 5e, 4-(Hydroxymethyl)-5-(((1-(3-methoxybenzyl)-1H-1,2,3-triazol-4-yl)methoxy)methyl)-2-methylpyridin-3-ol]	4.57 mM	–	–	–	–	–	–	–	1.8862 Trolox equivalents	–
Cc1cccc(Cn2cc(COCc3cnc(C)c(O)c3CO)nn2)c1 [Compound 5c, 4-(Hydroxymethyl)-2-methyl-5-(((1-(3-methylbenzyl)-1H-1,2,3-triazol-4-yl)methoxy)methyl)pyridin-3-ol]	1.38 mM	22.5%	26.9%	39.1%	53.8%	64.1%	73.4%	81.9%	2.0164 Trolox equivalents	chelation of Al^3+ (in words) [3]: chelated; chelation of Fe^3+ (in words) [4]: chelated
Cc1ncc(COCc2cn(Cc3cccc(Br)c3)nn2)c(CO)c1O [Compound 5n, 5-(((1-(3-Bromobenzyl)-1H-1,2,3-triazol-4-yl)methoxy)methyl)-4-(hydroxymethyl)-2-methylpyridin-3-ol]	1.08 mM	14.7%	25.8%	42%	57.4%	70.2%	75.9%	86.3%	2.2079 Trolox equivalents	–
Cc1ncc(COCc2cn(Cc3ccccc3)nn2)c(CO)c1O [Compound 5a, 5-(((1-Benzyl-1H-1,2,3-triazol-4-yl)methoxy)methyl)-4-(hydroxymethyl)-2-methylpyridin-3-ol]	> 10 mM	–	–	–	–	–	–	–	1.0564 Trolox equivalents	AChE inhibitory activity (in words) [1]: inactive
Cc1ncc(COCc2cn(Cc3cc(F)cc(F)c3)nn2)c(CO)c1O [Compound 5i, 5-(((1-(3,5-Difluorobenzyl)-1H-1,2,3-triazol-4-yl)methoxy)methyl)-4-(hydroxymethyl)-2-methylpyridin-3-ol]	1.56 mM	15%	26.6%	35.4%	43%	61.4%	66.8%	77.9%	1.21 ± 0.28 Trolox equivalents and 1.2138 Trolox equivalents	chelation of Al^3+ (in words) [3]: chelated; increase in absorbance with Al^3+ ([3]; at 292 nm): 104%; bathochromic shift with Al^3+ ([3]; band at 292 nm): 4 nm; chelation of Fe^3+ (in words) [4]: chelated; bathochromic shift with Fe^3+ ([4]; band at 292 nm): about 3 nm; chelation of Ca^2+, Mg^2+, Na^+ and K^+ (in words) [5]: did not chelate these metal ions at all; affinity towards Fe^3+ in the metal pool (in words) [6]: showed affinity towards Fe^3+ in the metal pool; mole fraction from Job's plot [7]: 0.5
Cc1ncc(COCc2cn(Cc3ccc(Cl)cc3)nn2)c(CO)c1O [Compound 5j, 5-(((1-(4-Chlorobenzyl)-1H-1,2,3-triazol-4-yl)methoxy)methyl)-4-(hydroxymethyl)-2-methylpyridin-3-ol]	2.72 mM	–	–	–	–	–	–	–	1.9697 Trolox equivalents	–
Cc1ccccc1Cn1cc(COCc2cnc(C)c(O)c2CO)nn1 [Compound 5d, 4-(Hydroxymethyl)-2-methyl-5-(((1-(2-methylbenzyl)-1H-1,2,3-triazol-4-yl)methoxy)methyl)pyridin-3-ol]	0.907 mM	33.5%	36.4%	51.1%	58.6%	69.6%	81.3%	86%	1.9723 Trolox equivalents	–
COc1cc(Cn2cc(COCc3cnc(C)c(O)c3CO)nn2)cc(OC)c1 [Compound 5f, 5-(((1-(3,5-Dimethoxybenzyl)-1H-1,2,3-triazol-4-yl)methoxy)methyl)-4-(hydroxymethyl)-2-methylpyridin-3-ol]	2.65 mM	–	–	–	–	–	–	–	2.3425 Trolox equivalents	–
Cc1ncc(COCc2cn(Cc3cccc(F)c3)nn2)c(CO)c1O [Compound 5h, 5-(((1-(3-Fluorobenzyl)-1H-1,2,3-triazol-4-yl)methoxy)methyl)-4-(hydroxymethyl)-2-methylpyridin-3-ol]	1.54 mM	19%	25.5%	35.1%	56.4%	60.5%	66.6%	69%	2.1015 Trolox equivalents	–
Cc1ncc(COCc2cn(Cc3cccc(Cl)c3)nn2)c(CO)c1O [Compound 5k, 5-(((1-(3-Chlorobenzyl)-1H-1,2,3-triazol-4-yl)methoxy)methyl)-4-(hydroxymethyl)-2-methylpyridin-3-ol]	2.71 mM	–	–	–	–	–	–	–	0.8358 Trolox equivalents	–
